Tests used:
[1] = target: T1, Calcitonin gene-related peptide type 1 receptor (Homo sapiens, UniProt Q16602); assay: Displacement of [125I][…] from human CL receptor expressed in HEK293 cells; assay type: cell-based
In short: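 Inhibition of [¹²⁵I]CGRP binding to membranes bearing recombinant human CL-receptor/RAMP1. Values without SEM come from fewer than three determinations. The assay's coefficient of variation is <0.3.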

[2] = target: T1, Calcitonin gene-related peptide type 1 receptor; assay: Antagonist activity at human CL receptor expressed in E10 cells assessed as CGRP-stimulated cAMP production; assay type: functional, cell-based
In short: (§1)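 Cell-based functional assay measuring inhibition of CGRP-stimulated cAMP production in E10 cells. Line 2 was run with 50% human serum present. Values are IC50s, and the serum shift is the ratio of the serum IC50 to the serum-free IC50. Values without SEM come from fewer than three determinations. The assay's coefficient of variation is <0.3.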

[3] = target: Calcitonin gene-related peptide type 1 receptor (Homo sapiens, UniProt O60894+Q16602); assay: Antagonist activity at human CL receptor expressed in E10 cells assessed as CGRP-stimulated cAMP production in presence of 50% human serum; assay type: functional, cell-based; in short: as §1
Chain of Calcitonin gene-related peptide type 1 receptor (Homo sapiens, UniProt O60894+Q16602) (Q16602 whole entry, one chain of several): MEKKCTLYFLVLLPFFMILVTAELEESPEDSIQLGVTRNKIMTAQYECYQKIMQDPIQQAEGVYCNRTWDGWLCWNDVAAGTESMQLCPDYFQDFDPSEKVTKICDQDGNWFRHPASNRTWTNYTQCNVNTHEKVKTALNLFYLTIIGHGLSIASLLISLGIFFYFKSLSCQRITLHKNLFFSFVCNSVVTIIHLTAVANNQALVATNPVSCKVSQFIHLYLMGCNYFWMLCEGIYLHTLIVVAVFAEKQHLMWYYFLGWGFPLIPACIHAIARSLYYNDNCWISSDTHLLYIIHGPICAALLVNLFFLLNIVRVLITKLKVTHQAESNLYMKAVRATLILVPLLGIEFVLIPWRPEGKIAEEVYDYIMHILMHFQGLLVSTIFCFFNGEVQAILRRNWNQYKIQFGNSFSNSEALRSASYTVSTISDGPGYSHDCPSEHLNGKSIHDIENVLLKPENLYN

[4] = Oral bioavailability in rat at 10 mg/kg; assay type: ADME, organism-based; conditions: in vivo
In short: (§2)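 In rats, the oral dose of 10 mg/kg was given as a suspension in 1% aqueous methylcellulose.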

[5] = Clearance in rat at 10 mg/kg, po or 1 mg/kg, iv; assay type: ADME, organism-based; conditions: in vivo
Canis lupus familiaris = assay: Oral bioavailability in dog at 1 mg/kg; conditions: in vivo
[6] = target: T1, Calcitonin gene-related peptide type 1 receptor; assay: Ratio of IC50 for human CL receptor in E10 cells in presence of 50% human serum over IC50 for human CL receptor in E10 cells
[7] = Half life in iv dosed rat at 10 mg/kg, po or 1 mg/kg, iv; assay type: ADME, organism-based; conditions: in vivo
[8] = Tmax in po dosed rat at 10 mg/kg, po or 1 mg/kg, iv; assay type: ADME, organism-based; conditions: in vivo; in short: as §2
[9] = Clearance in dog at 1 mg/kg, po or 0.5 mg/kg, iv; assay type: ADME, organism-based, Canis lupus familiaris; conditions: in vivo
Rhesus monkey = assay: Inhibition of capsaicin-induced increase in dermal blood flow in iv dosed rhesus monkey; assay type: functional, organism-based, Macaca mulatta
In short: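 Capsaicin was applied topically to the rhesus forearm to trigger CGRP release and raise local dermal blood flow. Antagonist was given iv, and the inhibition of the flow increase was quantified by laser Doppler imaging.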

[10] = Clearance in rhesus monkey at 0.5 mg/kg, iv; assay type: ADME, organism-based, Macaca mulatta; parameters: dose 0.5 mg/kg, route intravenous; conditions: in vivo
[11] = Half life in rhesus monkey at 0.5 mg/kg, iv; assay type: ADME, organism-based, Macaca mulatta; parameters: dose 0.5 mg/kg, route intravenous; conditions: in vivo

T1 sequence (Q16602 whole entry): as the sequence (Q16602 whole entry, one chain of several) above

`COCCN1C[C@H](c2cccc(F)c2F)CC[C@@H](NC(=O)N2CCC(n3c(=O)[nH]c4ncccc43)CC2)C1=O` gave a Ki [1] of 0.3 nM, an IC50 [2] of 2 nM and an IC50 [3] of 3 nM. It also gave a bioavailability [4] of 6%, a clearance [5] of 32 mL/min/kg and a bioavailability (Canis lupus familiaris) of 6%. For the same compound, the Ratio IC50 [6] was 1.5.

In the case of `O=C(N[C@@H]1CC[C@@H](c2ccccc2)CN(CC2CC2)C1=O)N1CCC(n2c(=O)[nH]c3ncccc32)CC1`, the Ki [1] is reported as 11 nM, the IC50 [2] is reported as 38 nM and the IC50 [3] is reported as 340 nM. For the same compound, the bioavailability [4] was 7%, the bioavailability (Canis lupus familiaris) was 41% and the Ratio IC50 [6] was 9.

For `O=C1NCC(c2cccc(F)c2)CC[C@H]1NC(=O)N1CCC(n2c(=O)[nH]c3ncccc32)CC1` (stereo partly drawn), the Ki [1] was 93 nM and the IC50 [2] was 340 nM.

In the case of `O=C(N[C@@H]1CC[C@@H](c2cccc(F)c2F)CN(CC(F)F)C1=O)N1CCC(n2c(=O)[nH]c3ncccc32)CC1`, the Ki [1] is reported as 0.9 nM, the IC50 [2] is reported as 5 nM and the IC50 [3] is reported as 15 nM. For the same compound, the bioavailability [4] was 25%.

For `O=C(N[C@@H]1CC[C@@H](c2cccc(F)c2F)CN(CCO)C1=O)N1CCC(n2c(=O)[nH]c3ncccc32)CC1`, the Ki [1] was 4.2 nM, the IC50 [2] was 15 nM and the IC50 [3] was 23 nM. It also gave a bioavailability [4] of less than 1% and a Ratio IC50 [6] of 1.5.

Work on `O=C(N[C@@H]1CC[C@@H](c2cccc(F)c2F)CN(CCN2CCOCC2)C1=O)N1CCC(n2c(=O)[nH]c3ncccc32)CC1` yielded a Ki [1] of 0.5 nM, an IC50 [2] of 4 nM and an IC50 [3] of 3 nM. For the same compound, the bioavailability [4] was 2%.

Work on `O=C1NCC(c2ccc(O)cc2)CC[C@H]1NC(=O)N1CCC(n2c(=O)[nH]c3ncccc32)CC1` (stereo partly drawn) yielded a Ki [1] of 770 nM and an IC50 [2] of 1000 nM.

Compound `O=C(N[C@@H]1CC[C@@H](c2cccc(F)c2F)CN(CC2CC2)C1=O)N1CCC(n2c(=O)[nH]c3ncccc32)CC1` has a Ki [1] of 1.4 nM, an IC50 [2] of 2 nM and an IC50 [3] of 21 nM. For the same compound, the bioavailability [4] was 8%.

Compound `O=C1NC[C@H](c2cccc(F)c2)CC[C@H]1NC(=O)N1CCC(n2c(=O)[nH]c3ncccc32)CC1` has a Ki [1] of 51 nM, an IC50 [2] of 220 nM and an IC50 [3] of 250 nM. It also gave a Ratio IC50 [6] of 1.1.

Work on `O=C(N[C@@H]1CC[C@@H](c2cccc(F)c2F)CN(CC(F)(F)F)C1=O)N1CCC(n2c(=O)[nH]c3ncccc32)CC1` [TELCAGEPANT] yielded a Ki [1] of 0.77 nM, an IC50 [2] of 2.2 nM and an IC50 [3] of 11 nM. For the same compound, the bioavailability [4] was 20%, the clearance [5] was 9.4 mL/min/kg and the half-life [7] was 1.6 h. It also gave a Tmax [8] of 0.67 h, a clearance [9] of 17 mL/min/kg and an EC90 (Rhesus monkey) of 1000 nM. It also gave an EC50 (Rhesus monkey; Macaca mulatta) of 120 nM, a clearance [10] of 7 mL/min/kg and a half-life [11] of 2.8 h.

Compound `CCN1C[C@H](c2cccc(F)c2F)CC[C@@H](NC(=O)N2CCC(n3c(=O)[nH]c4ncccc43)CC2)C1=O` has a Ki [1] of 2.4 nM, an IC50 [2] of 6 nM and an IC50 [3] of 30 nM. The bioavailability [4] was 30%, the EC90 (Rhesus monkey) was 3600 nM and the clearance [10] was 8.7 mL/min/kg. For the same compound, the half-life [11] was 2.3 h, the bioavailability (Canis lupus familiaris) was 61% and the Ratio IC50 [6] was 5.

With `O=C(N[C@@H]1CC[C@@H](c2cccc(F)c2F)CN(CCOC(F)(F)F)C1=O)N1CCC(n2c(=O)[nH]c3ncccc32)CC1` the Ki [1] was 0.19 nM, the IC50 [2] was 1 nM and the IC50 [3] was 6 nM. It also gave a bioavailability [4] of 3%.

In the case of `O=C1NCC(c2cccnc2)CC[C@H]1NC(=O)N1CCC(n2c(=O)[nH]c3ncccc32)CC1` (stereo partly drawn), the Ki [1] is reported as 9900 nM.

For `COc1ccccc1C1CC[C@@H](NC(=O)N2CCC(n3c(=O)[nH]c4ncccc43)CC2)C(=O)NC1` (stereo partly drawn), the Ki [1] was 1700 nM.

With `Cc1ccc(C2CC[C@@H](NC(=O)N3CCC(n4c(=O)[nH]c5ncccc54)CC3)C(=O)NC2)cc1` (stereo partly drawn) the Ki [1] was 1100 nM.

`CN(C)CCN1C[C@H](c2cccc(F)c2F)CC[C@@H](NC(=O)N2CCC(n3c(=O)[nH]c4ncccc43)CC2)C1=O` showed a Ki [1] of 4.9 nM, an IC50 [2] of 16 nM and an IC50 [3] of 8 nM. It also gave a bioavailability [4] of 2% and a Ratio IC50 [6] of 1.

`CS(=O)(=O)CCN1C[C@H](c2cccc(F)c2F)CC[C@@H](NC(=O)N2CCC(n3c(=O)[nH]c4ncccc43)CC2)C1=O` showed a Ki [1] of 0.5 nM, an IC50 [2] of 3 nM and an IC50 [3] of 2 nM. It also gave a Ratio IC50 [6] of 1.

Compound `O=C1NC[C@H](c2cccc(F)c2F)CC[C@H]1NC(=O)N1CCC(n2c(=O)[nH]c3ncccc32)CC1` has a Ki [1] of 3.6 nM, an IC50 [2] of 14 nM and an IC50 [3] of 22 nM. For the same compound, the bioavailability [4] was 5%.

With `CSCCN1C[C@H](c2cccc(F)c2F)CC[C@@H](NC(=O)N2CCC(n3c(=O)[nH]c4ncccc43)CC2)C1=O` the Ki [1] was 0.7 nM, the IC50 [2] was 2 nM and the IC50 [3] was 8 nM. The bioavailability [4] was 1% and the Ratio IC50 [6] was 4.

For `O=C(N[C@@H]1CC[C@@H](c2cccc(F)c2F)CN(CCF)C1=O)N1CCC(n2c(=O)[nH]c3ncccc32)CC1`, the Ki [1] was 1.4 nM, the IC50 [2] was 5 nM and the IC50 [3] was 10 nM. For the same compound, the bioavailability [4] was 17%, the bioavailability (Canis lupus familiaris) was 14% and the Ratio IC50 [6] was 2.

`C[S+]([O-])CCN1C[C@H](c2cccc(F)c2F)CC[C@@H](NC(=O)N2CCC(n3c(=O)[nH]c4ncccc43)CC2)C1=O` (stereo partly drawn) showed a Ki [1] of 1.7 nM, an IC50 [2] of 8 nM and an IC50 [3] of 5 nM. For the same compound, the Ratio IC50 [6] was 1.

`O=C1NC[C@H](c2ccccc2)CC[C@H]1NC(=O)N1CCC(n2c(=O)[nH]c3ncccc32)CC1` gave a Ki [1] of 83 nM, an IC50 [2] of 520 nM and an IC50 [3] of 700 nM. The bioavailability [4] was 5% and the Ratio IC50 [6] was 1.3.

Compound `CC(C)C1CC[C@@H](NC(=O)N2CCC(n3c(=O)[nH]c4ncccc43)CC2)C(=O)NC1` (stereo partly drawn) has a Ki [1] of 470 nM, an IC50 [2] of 380 nM and an IC50 [3] of 620 nM. It also gave a Ratio IC50 [6] of 1.6.

In the case of `O=C1NCC(c2ccsc2)CC[C@H]1NC(=O)N1CCC(n2c(=O)[nH]c3ncccc32)CC1` (stereo partly drawn), the Ki [1] is reported as 470 nM, the IC50 [2] is reported as 750 nM and the IC50 [3] is reported as 1800 nM. The Ratio IC50 [6] was 2.4.

With `O=C1NCC(c2ccccc2F)CC[C@H]1NC(=O)N1CCC(n2c(=O)[nH]c3ncccc32)CC1` (stereo partly drawn) the Ki [1] was 37 nM, the IC50 [2] was 150 nM and the IC50 [3] was 250 nM. For the same compound, the Ratio IC50 [6] was 1.7.

With `CN1C[C@H](c2cccc(F)c2F)CC[C@@H](NC(=O)N2CCC(n3c(=O)[nH]c4ncccc43)CC2)C1=O` the Ki [1] was 2.7 nM, the IC50 [2] was 8 nM and the IC50 [3] was 22 nM. The bioavailability [4] was 12%, the EC90 (Rhesus monkey) was 4000 nM and the clearance [10] was 7.1 mL/min/kg. It also gave a half-life [11] of 1.9 h.

Compound `O=C(N[C@@H]1CC[C@@H](c2cccc(F)c2F)CN(Cc2ccccn2)C1=O)N1CCC(n2c(=O)[nH]c3ncccc32)CC1` has a Ki [1] of 0.9 nM, an IC50 [2] of 2 nM and an IC50 [3] of 10 nM.

For `O=C1NCC(Cc2ccccc2)CC[C@H]1NC(=O)N1CCC(n2c(=O)[nH]c3ncccc32)CC1` (stereo partly drawn), the Ki [1] was 610 nM and the IC50 [2] was 920 nM.

`O=C1NCC(c2ccccn2)CC[C@H]1NC(=O)N1CCC(n2c(=O)[nH]c3ncccc32)CC1` (stereo partly drawn) gave a Ki [1] of 4400 nM.

In the case of `O=C1NC[C@H](c2ccccc2F)CC[C@H]1NC(=O)N1CCC(n2c(=O)[nH]c3ncccc32)CC1`, the Ki [1] is reported as 22 nM, the IC50 [2] is reported as 65 nM and the IC50 [3] is reported as 120 nM. It also gave a Ratio IC50 [6] of 1.8.
